Measurements of several laboratories.
Protocols differ between the studies behind these lines. ≈ marks a conversion by molar mass, not a printed value.

Nc1nc(Cl)c2ncn([C@@H]3O[C@H](COC(=O)c4ccccc4)[C@@H](F)[C@@H]3F)c2n1 — EC90 (Hepatitis C virus; viral replication, inhibitor; Huh-7; replicon): 10000 nM
CC(C)CN1C[C@H]2CC[C@@H]3[C@]4(C)COC(C)(C)O[C@@H]4CC[C@@]3(C)[C@@H]2C[C@@H]1C1=CCOC1=O — inhibition (unidentified human coronavirus; cytopathic effect; MRC5; 25 µM, 72 h): 28.6%
CC(C)(O/N=C(\C(=O)N[C@@H]1C(=O)N2C(C(=O)[O-])=C(C[n+]3ccccc3)CS[C@H]12)c1csc(N)n1)C(=O)O — inhibition zone (Acinetobacter baumannii; microbial growth, disc diffusion; 10 µg/disc, clinical isolate): 6 mm
CCOC(=O)c1c(N)csc1-c1cn(-c2ccccc2)nc1-c1ccc(C)cc1 — MBC (Acinetobacter baumannii; microbial killing, broth dilution): 0.25 µg/mL (≈ 0.62 µM)
COC(=O)N[C@H](CC(C)C)C(=O)N1CCC[C@H]1C(=O)Nc1cccc(C#CC#Cc2cccc(NC(=O)[C@@H]3CCCN3C(=O)[C@@H](CC(C)C)NC(=O)OC)c2)c1 — EC50 (Hepatitis C virus; viral replication, inhibitor, luciferase; GETYPE4A; replicon): 18.6 nM
CC(=O)OC[C@@]1(C)[C@H]2CC[C@@H]3CN(Cc4ccc([N+](=O)[O-])cc4)[C@@H](C4=CCOC4=O)C[C@H]3[C@]2(C)CC[C@H]1OC(C)=O — inhibition (unidentified human coronavirus; cytopathic effect; MRC5; 25 µM, 72 h): 44.6%
Cc1c(NC(=O)CC2=NC(=O)CS2)c(=O)n(-c2ccccc2)n1C — MBC (Acinetobacter baumannii; microbial killing, broth dilution): 0.25 µg/mL (≈ 0.726 µM)
C[C@]1(CO)[C@H]2CC[C@@H]3CN(Cc4ccco4)[C@@H](C4=CCOC4=O)C[C@H]3[C@]2(C)CC[C@H]1O — inhibition (unidentified human coronavirus; cytopathic effect; MRC5; 25 µM, 72 h): -7.7%
O=C(O)c1cn(C2CC2)c2cc(N3CCNCC3)c(F)cc2c1=O — MBC (Acinetobacter baumannii; microbial killing, broth dilution): 0.25 µg/mL (≈ 0.754 µM)
COc1nc(OC)c2ncn([C@@H]3O[C@H](CO)[C@@H](F)[C@@H]3F)c2n1 — EC90 (Hepatitis C virus; viral replication, inhibitor; Huh-7; replicon): > 10000 nM
C/C(O)=C1\C(=O)C(CC(C)C)N(C(=O)C=Cc2ccccc2)C1=O (stereo not shown) — MIC (Proteus mirabilis; microbial growth; ATCC25933): > 200 µg/mL
Cc1ccc(S(=O)(=O)Nc2nc(N)c(-c3nc4ccccc4s3)c(-c3ccc(Cl)cc3)n2)cc1 — IC50 (Enterovirus B; plaque formation; BGM, B4): 74 µg/mL
CCCCOC(=O)N[C@H](C(=O)N1CCC[C@H]1C(=O)Nc1ccc(C#CC#Cc2ccc(NC(=O)[C@@H]3CCCN3C(=O)[C@@H](NC(=O)OCCCC)C(C)C)cc2)cc1)C(C)C — EC50 (Hepatitis C virus; viral replication, inhibitor, luciferase; Huh-5-2, GETYPE1B; 72 h, replicon): 919 nM
OC[C@H]1O[C@@H](n2cnc3c(NCc4ccccc4)nc(Cl)nc32)[C@@H](F)[C@@H]1F — EC50 (Hepatitis C virus; viral replication, inhibitor; Huh-7; replicon): 2900 nM
N#Cc1cc(-c2nc3ccccc3s2)c(=O)n(NS(=O)(=O)c2ccccc2)c1N — IC50 (Enterovirus B; plaque formation; BGM, B4): 84 µg/mL
COc1cc(O)c(CC=C(C)C)c(O)c1C(=O)/C=C/c1ccc(O)cc1 — IC50 (Leishmania tarentolae; parasite growth, resazurin; 48 h, promastigote): 780 nM
CC1(C)OC[C@@]2(C)[C@H]3CC[C@@H]4CN(Cc5ccccc5C5CC5)[C@@H](C5=CCOC5=O)C[C@H]4[C@]3(C)CC[C@H]2O1 — inhibition (unidentified human coronavirus; cytopathic effect; MRC5; 25 µM, 72 h): 93.2%
CCOC(=O)N[C@@H](CC(C)C)C(=O)N1CCC[C@@H]1C(=O)Nc1ccc(C#CC#Cc2ccc(NC(=O)[C@H]3CCCN3C(=O)[C@H](CC(C)C)NC(=O)OCC)cc2)cc1 — EC50 (Hepatitis C virus; viral replication, inhibitor, luciferase; Huh-5-2, GETYPE1B; 72 h, replicon): 5630 nM
CC1(C)OC[C@@]2(C)[C@H]3CC[C@@H]4CN(Cc5cccs5)[C@@H](C5=CCOC5=O)C[C@H]4[C@]3(C)CC[C@H]2O1 — inhibition (unidentified human coronavirus; cytopathic effect; MRC5; 25 µM, 72 h): 38.4%
Cc1ccc(C(=O)CNc2nc(NS(=O)(=O)c3ccccc3)ncc2-c2nc3ccccc3s2)cc1 — IC50 (Enterovirus B; plaque formation; BGM, B4): 90 µg/mL
CCOC(=O)N[C@H](C(=O)N1CCC[C@H]1C(=O)Nc1ccc(C#CC#Cc2ccc(NC(=O)[C@@H]3CCCN3C(=O)[C@@H](NC(=O)OCC)C(C)C)cc2)cc1)C(C)C — EC50 (Hepatitis C virus; viral replication, inhibitor, luciferase; Huh-5-2, GETYPE1B; 72 h, replicon): 90 nM
COC(=O)N[C@H](C(=O)N1CCC[C@H]1c1ncc(-c2ccc(-c3ccc(-c4cnc([C@@H]5CCCN5C(=O)[C@@H](NC(=O)OC)C(C)C)[nH]4)cc3)cc2)[nH]1)C(C)C — EC50 (Hepatitis C virus; viral replication, inhibitor; HEK-293T, GETYPE2A; replicon): 0.0035 nM
Cc1cn([C@H]2C[C@H](N=[N+]=[N-])[C@@H](CO)O2)c(=O)[nH]c1=O — EC90 (Hepatitis C virus; viral replication, inhibitor; Huh-7; replicon): > 10000 nM
O=C(Nc1ccccc1-c1ccc(F)c(F)c1)c1nccnc1C(F)(F)F — EC50 (Colletotrichum orbiculare; microbial growth): > 100 µg/mL
Cc1c(NN=C2SC(CC#N)=NC2=O)c(=O)n(-c2ccccc2)n1C — inhibition zone (Acinetobacter baumannii; microbial growth, well diffusion; 100000 µg/mL): 15 mm
COC(=O)N[C@H](C(=O)N1CCC[C@H]1C(=O)Nc1ccc(C#CC#Cc2ccc(NC(=O)[C@@H]3CCCN3C(=O)[C@@H](NC(=O)OC)C(C)C)cc2)cc1)C(C)C — EC50 (Hepatitis C virus; viral replication, inhibitor, luciferase; Huh-5-2, GETYPE1B; 72 h, replicon): 10 nM
CCCCCCC/C=C/C(=O)N1C(=O)/C(=C(\O)C2CCNCC2)C(=O)C1CC(C)C (stereo not shown) — MIC (Proteus mirabilis; microbial growth; ATCC25933): 200 µg/mL (≈ 478 µM)
Nc1nc2c(ncn2[C@@H]2O[C@H](CO)[C@@H](F)[C@@H]2F)c(=O)[nH]1 — EC50 (Hepatitis C virus; viral replication, inhibitor; Huh-7; replicon): > 10000 nM
C[C@@]12COCO[C@@H]1CC[C@]1(C)[C@@H]2CC[C@@H]2CN(Cc3ccc(F)cc3)[C@@H](C3=CCOC3=O)C[C@H]21 — inhibition (unidentified human coronavirus; cytopathic effect; MRC5; 25 µM, 72 h): 32%
N#CC(=Cc1ccccc1O)C1=NC(=O)C(=Cc2cn(-c3ccccc3)nc2-c2ccccc2)S1 — inhibition zone (Acinetobacter baumannii; microbial growth, well diffusion; 100000 µg/mL): 25 mm
Nc1nc(N)c2ncn([C@@H]3O[C@H](CO)[C@@H](F)[C@@H]3F)c2n1 — EC50 (Hepatitis C virus; viral replication, inhibitor; Huh-7; replicon): > 10000 nM
CCOC(=O)N[C@H](C(=O)N1CCC[C@H]1C(=O)Nc1cccc(C#CC#Cc2cccc(NC(=O)[C@@H]3CCCN3C(=O)[C@@H](NC(=O)OCC)C(C)C)c2)c1)C(C)C — EC50 (Hepatitis C virus; viral replication, inhibitor, luciferase; Huh-5-2, GETYPE1B; 72 h, replicon): 451 nM
Nc1nc(Cl)c2ncn([C@@H]3O[C@H](CO)[C@@H](F)[C@@H]3F)c2n1 — EC50 (Hepatitis C virus; viral replication, inhibitor; Huh-7; replicon): > 10000 nM
CCCCCCC/C=C/C(=O)N1C(=O)/C(=C(\O)c2ccccc2)C(=O)C1CC(C)C (stereo not shown) — MIC (Proteus mirabilis; microbial growth; ATCC25933): > 200 µg/mL
CC(C)[C@H](NC(=O)OCc1ccccc1)C(=O)N1CCC[C@H]1C(=O)Nc1cccc(C#CC#Cc2cccc(NC(=O)[C@@H]3CCCN3C(=O)[C@@H](NC(=O)OCc3ccccc3)C(C)C)c2)c1 — EC50 (Hepatitis C virus; viral replication, inhibitor, luciferase; Huh-5-2, GETYPE1B; 72 h, replicon): > 10000 nM
Nc1nc(NS(=O)(=O)c2ccccc2)nc(-c2ccc(Cl)cc2)c1-c1nc2ccccc2s1 — IC50 (Enterovirus B; plaque formation; BGM, B4): 91 µg/mL
CC(=O)OC[C@@]1(C)[C@H]2CC[C@@H]3CN(C(C)C)[C@@H](C4=CCOC4=O)C[C@H]3[C@]2(C)CC[C@H]1OC(C)=O — inhibition (unidentified human coronavirus; cytopathic effect; MRC5; 25 µM, 72 h): 80%
CCCCCCC/C=C/C(=O)N1C(=O)/C(=C(\O)c2ccncc2)C(=O)C1CC(C)C (stereo not shown) — MIC (Proteus mirabilis; microbial growth; ATCC25933): > 200 µg/mL
CC(C)Oc1c(NC(=O)c2ccc(NC(=O)[C@H](CC(N)=O)NC(=O)c3ccc(NC(=O)c4ccc(C#N)cn4)cc3)cc2)ccc(C(=O)Nc2ccc(C(=O)O)cc2)c1O — MIC (Proteus mirabilis; microbial growth; DSM4479): 4 µg/mL (≈ 4.92 µM)
O=[N+]([O-])c1ccc(O)c2ncccc12 — IC50 (Acinetobacter baumannii; microbial growth; 19606): 560 nM
Cc1c(NN=C2SC(C(C#N)=Cc3ccc(Cl)cc3)=NC2=O)c(=O)n(-c2ccccc2)n1C — inhibition zone (Acinetobacter baumannii; microbial growth, well diffusion; 100000 µg/mL): 13 mm
CCOC(=O)c1cc(C#N)c(=O)n(NS(=O)(=O)c2ccccc2)c1N — IC50 (Enterovirus B; plaque formation; BGM, B4): 88 µg/mL
CC1(C)OC[C@@]2(C)[C@H]3CC[C@@H]4CN(Cc5ccc(C(F)(F)F)cc5)[C@@H](C5=CCOC5=O)C[C@H]4[C@]3(C)CC[C@H]2O1 — inhibition (unidentified human coronavirus; cytopathic effect; MRC5; 25 µM, 72 h): 88.3%
C[C@@]1(O)[C@H](O)[C@@H](CO)O[C@H]1n1ccc(N)nc1=O — EC50 (Hepatitis C virus; viral replication, inhibitor; Huh-7; replicon): 1800 nM
CCOC(=O)N[C@@H](CC(C)C)C(=O)N1CCC[C@H]1C(=O)Nc1cccc(C#CC#Cc2cccc(NC(=O)[C@@H]3CCCN3C(=O)[C@H](CC(C)C)NC(=O)OCC)c2)c1 — EC50 (Hepatitis C virus; viral replication, inhibitor, luciferase; GETYPE4A; replicon): 40.9 nM
CCCCCCC/C=C/C(=O)N1CC(=O)/C(=C(\C)O)C1=O — MIC (Proteus mirabilis; microbial growth; ATCC25933): > 200 µg/mL
